Source: ChEMBL document CHEMBL2384939, “Synthesis of pyrazolo[1,5-a]pyrimidine linked aminobenzothiazole conjugates as potential anticancer agents” (Bioorg Med Chem Lett, 2013)
Activity calls are given as the source filed them. The rule behind the calls is not given here.

Tests used:
[1] = test system: HeLa; assay: Cytotoxicity against human HeLa cells after 48 hrs by MTT assay; assay type: functional, cell-based
Method in brief: (§1)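 MTT assay: […] were plated in DMEM with 10% FBS and incubated for 24 h at 37 °C under CO2. Compounds diluted in culture medium were added alongside a vehicle control for 48 h. MTT (10 µl of a 5 mg/ml stock) was added for a further 4 h. The supernatant was then removed, the formazan dissolved in DMSO, and absorbance read at 540 nm. IC50 was derived.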

[2] = test system: MCF7; assay: Cytotoxicity against human MCF7 cells after 48 hrs by MTT assay; assay type: functional, cell-based; conditions: MCF7, 48 h; method in brief: as §1
[3] = test system: DU-145; assay: Cytotoxicity against human DU145 cells after 48 hrs by MTT assay; assay type: functional, cell-based; conditions: DU-145, 48 h; method in brief: as §1
[4] = test system: ACHN; assay: Cytotoxicity against human ACHN cells after 48 hrs by MTT assay; assay type: functional, cell-based; method in brief: as §1
[5] = test system: A549; assay: Cytotoxicity against human A549 cells after 48 hrs by MTT assay; assay type: functional, cell-based; conditions: A549, 48 h; method in brief: as §1
[6] = test system: A549; assay: Induction of apoptosis in human A549 cells assessed as DNA fragmentation at 2 uM after 48 hrs by agarose gel electrophoresis; assay type: functional, cell-based
Method in brief: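 A549 cells (1×10^6) seeded in six-well plates for 24 h, then exposed to 2 µM compound or roscovitine for 48 h and pelleted. Lysate treated with SDS and RNase-A (2 h, 56 °C), then proteinase K (2 h, 37 °C). DNA precipitated with ammonium acetate/cold ethanol, dissolved in TE, and laddering resolved on 2% agarose gel against a 50 bp marker.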

[7] = test system: A549; assay: Induction of apoptosis in human A549 cells assessed as activation of caspase-3 at 2 uM after 48 hrs by ELISA relative to control; assay type: functional
Method in brief: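 A549 lung cancer cells exposed to 1 and 2 µM compound for 48 h, with roscovitine as positive control. Pellets lysed for 15 min, and supernatant caspase-3 activity read by a commercial colorimetric kit relative to untreated control. Values are mean ± SD of two experiments run in triplicate.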

[8] = test system: A549; assay: Cell cycle arrest at human A549 cells assessed as accumulation at G2/M phase at 2 uM after 48 hrs by propidium iodide-staining-based FACS flow cytometric analysis (reference value: 13.17%); assay type: functional
[9] = test system: A549; assay: Cell cycle arrest at human A549 cells assessed as accumulation at S phase at 2 uM after 48 hrs by propidium iodide-staining-based FACS flow cytometric analysis (reference value: 4.48%); assay type: functional
[10] = test system: A549; assay: Cell cycle arrest at human A549 cells assessed as accumulation at sub G1 phase at 2 uM after 48 hrs by propidium iodide-staining-based FACS flow cytometric analysis (reference value: 1.02%); assay type: functional
[11] = test system: A549; assay: Cell cycle arrest at human A549 cells assessed as accumulation at G0/G1 phase at 2 uM after 48 hrs by propidium iodide-staining-based FACS flow cytometric analysis (reference value: 81.33%); assay type: functional

Structure (SMILES) | IC50 [1] [µM] | IC50 [2] [µM] | IC50 [3] [µM] | IC50 [4] [µM] | IC50 [5] [µM] | Activity [6] | fold change (FC) [7] | Activity [8] [%] | Activity [9] [%] | Activity [10] [%] | Activity [11] [%]
COc1cc(-c2cc(C(=O)Nc3nc4cc(C)c(C)cc4s3)nc3cc(-c4ccccc4)nn23)cc(OC)c1OC | 8.91 | 2.29 | 3.71 | 3.8 | 2.34 | – | – | – | – | – | –
COc1ccc(-c2cc(C(=O)Nc3nc4ccccc4s3)nc3cc(-c4ccccc4)nn23)cc1OC | 8.91 | 14.7 | 19.1 | 7.94 | 5.49 | – | – | – | – | – | –
Cc1cc2nc(NC(=O)c3cc(-c4ccc(F)cc4)n4nc(-c5ccccc5)cc4n3)sc2cc1C | 18.2 | 17 | 12.9 | 33 | 12.6 | – | – | – | – | – | –
CC[C@H](CO)Nc1nc(NCc2ccccc2)c2ncn(C(C)C)c2n1 [SELICICLIB] | 1.81 | 3.98 | 1.9 | 2.88 | 2.18 | Active | 4 | 40.69 | 5.26 | 7.3 | 46.75
COc1ccc(-c2cc(C(=O)Nc3nc4ccc(F)cc4s3)nc3cc(-c4ccccc4)nn23)cc1 | 41.7 | 35.5 | 31.4 | 39.3 | 11.7 | – | – | – | – | – | –
COc1ccc(-c2cc(C(=O)Nc3nc4ccccc4s3)nc3cc(-c4ccccc4)nn23)cc1 | 4.67 | 2.23 | 2.95 | 1.69 | 1.54 | – | – | – | – | – | –
COc1ccc(-c2cc(C(=O)Nc3nc4ccc(Cl)cc4s3)nc3cc(-c4ccccc4)nn23)cc1 | 5.88 | 4.89 | 5.88 | 7.24 | 3.09 | – | – | – | – | – | –
COc1cc(-c2cc(C(=O)Nc3nc4ccc(Cl)cc4s3)nc3cc(-c4ccccc4)nn23)cc(OC)c1OC | 22.4 | 30.2 | 38.9 | 41.7 | 18.2 | – | – | – | – | – | –
COc1ccc2nc(NC(=O)c3cc(-c4cc(OC)c(OC)c(OC)c4)n4nc(-c5ccccc5)cc4n3)sc2c1 | 8.7 | 2.95 | 3.98 | 5.24 | 2.81 | – | – | – | – | – | –
COc1ccc(-c2cc(C(=O)Nc3nc4cc(C)c(C)cc4s3)nc3cc(-c4ccccc4)nn23)cc1OC | 6.76 | 2.51 | 6.91 | 8.7 | 2.95 | – | – | – | – | – | –
COc1ccc(-c2cc(C(=O)Nc3nc4cc(C)c(C)cc4s3)nc3cc(-c4ccccc4)nn23)cc1 | 14.1 | 19.7 | 12.3 | 22.4 | 13.2 | – | – | – | – | – | –
O=C(Nc1nc2ccc(Cl)cc2s1)c1cc(-c2ccc(F)cc2)n2nc(-c3ccccc3)cc2n1 | 9.77 | 19.8 | 17.6 | 13.8 | 6.6 | – | – | – | – | – | –
COc1ccc2nc(NC(=O)c3cc(-c4ccc(F)cc4)n4nc(-c5ccccc5)cc4n3)sc2c1 | 17.3 | 24.5 | 15.4 | 26.3 | 24 | – | – | – | – | – | –
COc1ccc2nc(NC(=O)c3cc(-c4ccc(OC)c(OC)c4)n4nc(-c5ccccc5)cc4n3)sc2c1 | 11 | 18.7 | 14 | 13.3 | 15.8 | – | – | – | – | – | –
COc1ccc(-c2cc(C(=O)Nc3nc4ccc(OC)cc4s3)nc3cc(-c4ccccc4)nn23)cc1 | 24.5 | 19.1 | 7.58 | 38.3 | 17.4 | – | – | – | – | – | –
O=C(Nc1nc2ccc(F)cc2s1)c1cc(-c2ccc(F)cc2)n2nc(-c3ccccc3)cc2n1 | 29.5 | 22.9 | 22.9 | 35.5 | 14.8 | – | – | – | – | – | –
COc1ccc(-c2cc(C(=O)Nc3nc4ccc(Cl)cc4s3)nc3cc(-c4ccccc4)nn23)cc1OC | 9.12 | 6.91 | 9.33 | 7.76 | 6.16 | – | – | – | – | – | –
COc1cc(-c2cc(C(=O)Nc3nc4ccc(F)cc4s3)nc3cc(-c4ccccc4)nn23)cc(OC)c1OC | 25.1 | 27.5 | 25.7 | 32.4 | 22.4 | – | – | – | – | – | –
COc1ccc(-c2cc(C(=O)Nc3nc4ccc(F)cc4s3)nc3cc(-c4ccccc4)nn23)cc1OC | 8.31 | 22.4 | 18.6 | 8.12 | 6.91 | – | – | – | – | – | –
